According to the RNAGym collection of RNA variant scans (doi:10.1038/nmeth.2970):

B1: NELF-E aptamer (parent)
chain: CCCAACGACUGCCGAGCGAGAUUACGCUUGAGCGCCCCACUGAGGAUGCCCACGGGCGAUUGGGGCACGG

Variants of: B1
Experiment: HiTS-RAP
Conditions: with NELF-E (Drosophila)
Method in brief: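 Kd came from weighted Hill fits to the first binding curve, with intensities normalised to sequencing intensity and averaged per sequence, keeping only fits whose variance was below 1,000,000. That curve was imaged on an Illumina GAIIx flowcell, where sequenced aptamer DNA templates with a T7 promoter and ter site had been transcribed in situ by T7 RNA polymerase and halted by GST-Tus (30 minutes, 37°C). Before each image, clusters equilibrated for 30 minutes at room temperature with NELF-E-mOrange at 0.064 to 1000 nM in HEPES binding buffer.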

Variant	Kd [nM]
CCCAACGACUGCCUAGCGAGAUUACGCUUGAGCGCCCCACUGAGGAUACCCACGGGCGAUUGGGGCACGG	13.2
CCCAACGACGGCCGAGCGAGUUUACGCUUGAGCGCCCCACUGAGGAUGCCCACGGGCGAUUGGGGCACGG	5.53
CCCAACGGCUGCCGAGCGAGAUUACGCUUGAGCGCCCCACUGUGGAUGCCCACGGGCGAUUGGGGCACGG	63.6
CCCAACGACUGCCGAGUGAGAUUGCGCUUGAGCGCCCCACUGAGGAUGCCCACGGGCGAUUGGGGCACGG	5.54
CCCAACGACUGCCGAGCGAGAUUACGCUUGAGCGCCCCACUGAGGAUGCCUACGGGCGAUUGGGGUACGG	7.21
CCCAACGACUUCCGAGUGAGAUUACGCUUGAGCGCCCCACUGAGGAUGCCCACGGGCGAUUGGGGCACGG	5.76
CCCAACGUCUGCCGAGCGAGAUUACGCUUGAGCGCCCCACUGAGGAUGCCCACGGGCGAUUGGGGUACGG	5.31
CCCAACGACUGCCUAGCGAGAUUACGCUUGAGCGCCCCACUGAGGAUGCCCACGGGUGAUUGGGGCACGG	5.72
CCCAAGGACUGCCGAGCAAGAUUACGCUUGAGCGCCCCACUGAGGAUGCCCACGGGCGAUUGGGGCACGG	4.48
CCCAACGUCUGCCGAGCGAGAUUACGCAUGAGCGCCCCACUGAGGAUGCCCACGGGCGAUUGGGGCACGG	5.05
CCCCACGACGGCCGAGCGAGAUUACGCUUGAGCGCCCCACUGAGGAUGCCCACGGGCGAUUGGGGCACGG	6.48
CCCAACGACCGCCGAGCGAGAUUACGCUUGAGCGCCCCACUGAGGAUGCCCACGUGCGAUUGGGGCACGG	9.22
CCCAACGACUGCCGAGGGAGAUUACGCUUGAGUGCCCCACUGAGGAUGCCCACGGGCGAUUGGGGCACGG	5.64
CCCAACGACUGCCGAGCGAGAUUACGCUUGAGCGCCCCACUGAGGCUGCCCACGGGCGAUUGGGGCACGG	9.89
CCCAACGACUUCCAAGCGAGAUUACGCUUGAGCGCCCCACUGAGGAUGCCCACGGGCGAUUGGGGCACGG	6.87
CCCAACGUCUGCCGAGCAAGAUUACGCUUGAGCGCCCCACUGAGGAUGCCCACGGGCGAUUGGGGCACGG	5.68
CCCGACGACUGCCGAGCGAGAUUACGCUUGAGCGCCCCACUGAGGAUGCCAACGGGCGAUUGGGGCACGG	9.97
CCCAACGACUGCGGAGCGAGAUUACGCUUGAGCGCCCCGCUGAGGAUGCCCACGGGCGAUUGGGGCACGG	9.58
CCCAACGAGUGCCGAGCGAGAUUACGCUUGAGCGCCUCACUGAGGAUGCCCACGGGCGAUUGGGGCACGG	16.1
CCCGACGACUGCCGAGCGAGAUUACGCUUGAGCGCCCCACUGAGUAUGCCCACGGGCGAUUGGGGCACGG	8.32

Variant	Kd [nM]
CCCAACGUCUGCCGAGCGAGUUUACGCUUGAGCGCCCCACUGAGGAUGCCCACGGGCGAUUGGGGCACGG	7.37
CCCAACGACUGCCGAGCGAGAUGACGCUUGAGCGCCCCACUGAGGAUGCCCACGGGCGAUUGGGGCCCGG	4.59
CCCAACGACUGCCGAGCGAGAGUACGCUUGAGCGCCCCACUGAGGAUGCCCACGGUCGAUUGGGGCACGG	5.99
CCCUGCGACUGCCGAGCGAGAUUACGCUUGAGCGCCCCACUGAGGAUGCCCACGGGCGAUUGGGGCACGG	5.88
CCCAACGACUGCCGAGCGAGAUUACGCUGGAGCGCCCCACUGAGGAUGCCCACGGGCGAUUGGGGCACGG	4.93
CCCAACGACUGCCGAGCGAGAUUACGCUUGAGCGCCCCACUGAGGAUGCCCACGGGCGAUUGGGGCACCG	5.52
CCCAACGACUGCCGAGCGGGAUUACGCUUGAGCGCCCCACUGGGGAUGCCCACGGGCGAUUGGGGCACGG	8.78
CCCAACGACUUCCGAGCGAGAUUACGCUUGAGCGCCCCACUGAGGAUGCCCUCGGGCGAUUGGGGCACGG	16.5
CCCAACGACUGCCGAGCGAGAUGACGCUUGAGCGCCCCACUGAGGAUGCCGACGGGCGAUUGGGGCACGG	5.33
CCCAACGACUGCCGAGCGAGAUGACGCUUGAGCGCCCCACUGAGGAUGCCUACGGGCGAUUGGGGCACGG	7.2
CCCAACGACUGCGGAGCGAGAUUACGCUUGAGCGCCCCACUGAGGAUGCCCUCGGGCGAUUGGGGCACGG	16.9
CCCAACGAGUGCCGAGCGAGAUUACGCUUGAGCGCCCCACUGAGGAUGCUCACGGGCGAUUGGGGCACGG	13.5
CCCAACGAGUGCCGAGCGAGAUUACGCUUGAGCGCCCCACUGAGGAUGCGCACGGGCGAUUGGGGCACGG	7.4
CCCGACGACUGCCGAGCAAGAUUACGCUUGAGCGCCCCACUGAGGAUGCCCACGGGCGAUUGGGGCACGG	5.38
CCCAACGACUGCCGAGCGAGUUUACGCUUGAGCGCCCCACUGAGGAUGCCCACGGGCGAUUGGGGCGCGG	5.54
CCCAACGACUGCCGAGCGAGAUUGCGCUUGAGCGCCCCACUGAGGAUGCCCACGGGUGAUUGGGGCACGG	6.3
CCCAACGACUGCCAAGCGAGAUUACGCUGGAGCGCCCCACUGAGGAUGCCCACGGGCGAUUGGGGCACGG	5.42
CCCAACGACUUCCGAGCGAGAUUACGCUUGAGCGCCUCACUGAGGAUGCCCACGGGCGAUUGGGGCACGG	7.71
CCCAACGACUGCCGAGCGAGAGUACGCUUGAGCUCCCCACUGAGGAUGCCCACGGGCGAUUGGGGCACGG	5.88
